According to ChEMBL document CHEMBL4406874, “One-pot synthesis of novel tert-butyl-4-substituted phenyl-1H-1,2,3-triazolo piperazine/piperidine carboxylates, potential GPR119 agonists” (Bioorg Med Chem Lett, 2019):

Target: T1, Glucose-dependent insulinotropic receptor (Homo sapiens, UniProt Q8TDV5)
T1 sequence (Q8TDV5 whole entry): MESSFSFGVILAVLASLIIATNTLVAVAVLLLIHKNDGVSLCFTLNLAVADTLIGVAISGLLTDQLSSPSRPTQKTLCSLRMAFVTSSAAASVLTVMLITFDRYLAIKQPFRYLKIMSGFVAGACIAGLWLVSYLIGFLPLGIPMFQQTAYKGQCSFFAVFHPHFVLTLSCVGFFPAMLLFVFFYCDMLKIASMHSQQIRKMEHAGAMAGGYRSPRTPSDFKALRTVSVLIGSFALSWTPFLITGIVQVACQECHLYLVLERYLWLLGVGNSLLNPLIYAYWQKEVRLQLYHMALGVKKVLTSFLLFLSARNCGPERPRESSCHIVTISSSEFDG
Test: Agonist activity at recombinant human GPR119 expressed in HEK293 cells after 24 hrs by steady-glo luciferase assay
Type: cell-based
Method in brief: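 HEK-293 cells stably carrying GPR119 plus a CRE-luciferase reporter, seeded at 10,000 cells/well and cultured 24 h before compound addition at 0.1 nM to 1mM. DMSO served as negative control and AR231453 as reference agonist. Luciferase signal was read after a further 24 h as a surrogate for cAMP elevation.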

EC50 [nM] | SMILES
4.21 | CC(C)(C)OC(=O)N1CCN(C(=O)c2cn(-c3ccc(C#N)cc3F)nn2)CC1
3.12 | CC(C)(C)OC(=O)N1CCN(C(=O)c2cn(-c3ccc(S(C)(=O)=O)cc3)nn2)CC1
8.78 | CC(C)(C)OC(=O)N1CCN(C(=O)c2cn(-c3ccc(C(F)(F)F)cc3Cl)nn2)CC1
14 | CC(C)(C)OC(=O)N1CCC(OC(=O)c2cn(-c3ccc(S(C)(=O)=O)cc3F)nn2)CC1
12.3 | CC(C)(C)OC(=O)N1CCN(C(=O)c2cn(-c3ccc(Cl)c(C(F)(F)F)c3)nn2)CC1
7.12 | CC(C)(C)OC(=O)N1CCN(C(=O)c2cn(-c3nc4ccccc4s3)nn2)CC1
12.3 | CC(C)(C)OC(=O)N1CCC(OC(=O)c2cn(-c3ccc(Cl)c(C(F)(F)F)c3)nn2)CC1
12.4 | CC(C)(C)OC(=O)N1CCN(C(=O)c2cn(-c3ccc(S(C)(=O)=O)cc3F)nn2)CC1
13.6 | CC(C)(C)OC(=O)N1CCN(C(=O)c2cn(-c3ccc(C(F)(F)F)cc3)nn2)CC1
11.1 | CC(C)(C)OC(=O)N1CCC(OC(=O)c2cn(-c3ccc(C(F)(F)F)cc3Cl)nn2)CC1
3.67 | CC(C)(C)OC(=O)N1CCC(OC(=O)c2cn(-c3ccc(S(C)(=O)=O)cc3)nn2)CC1
8.17 | CC(C)(C)OC(=O)N1CCC(OC(=O)c2cn(-c3nc4ccccc4s3)nn2)CC1
3.59 | CC(C)(C)OC(=O)N1CCC(OC(=O)c2cn(-c3ccc(C#N)cc3F)nn2)CC1
10.4 | CC(C)(C)OC(=O)N1CCC(OC(=O)c2cn(-c3ccc(C(F)(F)F)cc3)nn2)CC1
4.78 | CC(C)c1noc(C2CCN(c3ncnc(Nc4ccc(S(C)(=O)=O)cc4F)c3[N+](=O)[O-])CC2)n1
